From PubChem
Shown are actives, neighbours in structure and some others; about 5.4% of the full set was active somewhere.
CSC inhib: cancer stem cell inhibition; cancer stem cell-like cells viability, luminescence; inhibition, % at 7.5 µM; hit rate 1.1% among 300,000; AID 2717; in the data active = inhibition above about 75%; tested in HMLE shEcad cells
Mdm2 MdmX PPI: human Mdm2/MdmX binding inhibition | SaOS-2 split-luciferase Mdm2/MdmX complementation, luminescence | hit rate 3% among 330,000 | O15151+Q00987 | inhibition, % at 8 µM;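 active = inhibition of at least 50% at 8 µM in the primary screen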
aSyn 5UTR inh: 5' untranslated region of α-synuclein, MLPCN primary screen; alpha-synuclein 5'UTR reporter, inhibitor activity; hit rate 0.82% among 300,000; inhibition, % (tested at 7.5 µM); in the data active = inhibition above about 60%;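 also: H4 neuroglioblastoma cells stably carrying SNCA 5'UTR luciferase fusion; 0% = DMSO wells and 100% = positive control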
SKKanGAS inh: inhibitors of SKKanGAS S. pyogenes growth in kanamycin (SK-promoter or general growth effect); BacTiter-Glo, 6 h; inhibition, % at 7.5 µM; hit rate 1.3% among 300,000; AID 1662;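 active = mean replicate score, as percent of positive control median, at least 50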;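 also: strain carries kanamycin resistance gene driven by streptokinase promoter and grows in 40 µg/ml kanamycin; loss of luminescence reflects streptokinase promoter inhibition or plain growth inhibition; 0% = median of DMSO wells and 100% = positive control at its reference dose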
T cruzi inh: blocks replication of Trypanosoma cruzi; T. cruzi beta-gal in NIH3T3, luminescence, 90 h; inhibition, % (concentration not given with the values); hit rate 1.4% among 300,000; AID 1885;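 active = mean inhibition across valid replicates above about 55%, limit read from the data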;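 also: signal also drops with host cell toxicity which is not excluded here; 0% = plate median of DMSO wells and 100% = zero luminescence signal; higher percent means less beta-gal luminescence so fewer parasites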
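System: NIH/3T3 fibroblasts plus reporter T. cruzi. Medium: DMEM plus 2% FBS. Probe or stimulus: 5000 reporter trypomastigotes per well. Compound: single 50 nL compound addition per well in DMSO. Incubation: co-culture of at least 90 h after 3 h attachment. Detection: GalScreen β-gal luminescence, detergent lysis, 60 min. Evaluation: parasite load inhibition, %.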
* marks the source's active call; other numbers are inactive results.

CCN(CC)CC#CCC(O)(c1ccccc1)C1CCCC1 (centres undefined) was read as CSC inhib 3.1, Mdm2 MdmX PPI 1.8, aSyn 5UTR inh 12.0, SKKanGAS inh -5.6 and T cruzi inh 59.2*.
Cn1c(SCC(=O)Nc2cccnc2Cl)nnc1-c1ccco1 was read as CSC inhib -9.3 and Mdm2 MdmX PPI -2.3.
Screening COc1ccc(Nc2nc(C(C)(C)C)nc3c2nnn3Cc2ccccc2Cl)cc1OC returned CSC inhib 17.4, Mdm2 MdmX PPI 45.1, aSyn 5UTR inh -0.2, SKKanGAS inh 26.9 and T cruzi inh 43.2.
Clc1ccc(CO/N=C/c2c(-c3ccccc3)nc3n2CCS3)c(Cl)c1 was read as CSC inhib 77.7*, Mdm2 MdmX PPI 25.6, aSyn 5UTR inh 35.4, SKKanGAS inh 24.2 and T cruzi inh inconclusive.
`Cc1ccc(-c2nc(Nc3ccc(N4CCOCC4)cc3)c3ccccc3n2)cc1` gave CSC inhib 89.7*, Mdm2 MdmX PPI 44.8, aSyn 5UTR inh -8.3, SKKanGAS inh 41.2 and T cruzi inh 18.2.
`CC(NC(=O)c1cccc(S(=O)(=O)N2CCN(C)CC2)c1)c1ccc(Cl)cc1Cl` (centres undefined) gave CSC inhib -5.9, Mdm2 MdmX PPI -2.5, aSyn 5UTR inh 3.1, SKKanGAS inh 2.3 and T cruzi inh 4.6.
`COc1ccc(NC(=O)Cn2nnc(C(=O)NCc3ccccc3OC)c2N)cc1Cl` gave CSC inhib -7.2, Mdm2 MdmX PPI 11.5, aSyn 5UTR inh 41.9, SKKanGAS inh 23.3 and T cruzi inh -18.1.
O=C(N/N=C/c1cc(Cl)ccc1O)C(=O)Nc1ccccc1OC(F)(F)C(F)F was read as CSC inhib 95.6*.
For COc1cc(OC)cc(-c2c(-c3cccs3)c3cc(-c4ccc(N(C)C)nc4)ccc3n2C)c1 the results were CSC inhib 86.5* and Mdm2 MdmX PPI 20.1.
O=S(=O)(NCC(c1cccnc1)N1CCN(Cc2ccccc2)CC1)c1ccccc1 (centres undefined) was read as CSC inhib -11.2, Mdm2 MdmX PPI 15.9, aSyn 5UTR inh -17.7, SKKanGAS inh -3.2 and T cruzi inh 62.2*.
Screening O=[N+]([O-])c1cccc(S(=O)(=O)N2CCC(c3nc(-c4ccncc4)no3)CC2)c1 returned CSC inhib 6.8, Mdm2 MdmX PPI -31.6, aSyn 5UTR inh 9.2, SKKanGAS inh -0.2 and T cruzi inh 60.6*.
For CC(C)C(NC(=O)C(c1ccccc1)c1ccccc1)c1nc2ccccc2[nH]1 (centres undefined) the results were CSC inhib 22.7, Mdm2 MdmX PPI 27.8, aSyn 5UTR inh 3.5, SKKanGAS inh 79.1* and T cruzi inh 17.7.
For Cc1ccc(C(=O)NC(=S)Nc2cccc3c(C)cc(C)nc23)cc1 the results were CSC inhib 17.7, Mdm2 MdmX PPI -1.3, aSyn 5UTR inh -32.3, SKKanGAS inh 78.5* and T cruzi inh 29.3.
For COCCCn1nnnc1SCC(=O)Nc1nc2ccccc2s1 the results were Mdm2 MdmX PPI 2.5, aSyn 5UTR inh -18.3, SKKanGAS inh -1.8 and T cruzi inh 4.2.
`O=C1C=C(c2ccc(Cl)c(C(F)(F)F)c2)C[C@@H](c2ccc3c(c2)OCO3)C1` gave CSC inhib 109.9* and Mdm2 MdmX PPI 17.5.
Screening COc1c(C)cc(Br)cc1C(=O)Nc1ccc(Cc2ccncc2)cc1 returned CSC inhib -1.1, Mdm2 MdmX PPI 17.8, aSyn 5UTR inh 20.8, SKKanGAS inh 11.5 and T cruzi inh 60.5*.
For COc1cc2c(cc1NC(=O)Nc1ccc(C)cc1)oc1ccccc12 the results were CSC inhib 88.1*, Mdm2 MdmX PPI 8.4, aSyn 5UTR inh -49.0, SKKanGAS inh 3.2 and T cruzi inh 14.5.
For CCOC(=O)c1cnn(-c2nc(-c3ccccc3)cs2)c1C(F)(F)F the results were CSC inhib -6.3, Mdm2 MdmX PPI -0.2, aSyn 5UTR inh -31.8, SKKanGAS inh 70.7* and T cruzi inh -21.8.
COc1ccc(-c2nc(/C=C3\C(C)=Nc4ccccc43)c(O)o2)cc1 was read as CSC inhib 7.4, Mdm2 MdmX PPI 39.0, aSyn 5UTR inh -19.9, SKKanGAS inh 58.3* and T cruzi inh -14.5.
COc1ccc(C(=O)NCCCn2nc(C)cc2C)cc1S(=O)(=O)N1CCOCC1 was read as Mdm2 MdmX PPI -7.4.
`CN(C)CC#CCC(O)(c1ccccc1)C1CCCCC1` (centres undefined) gave CSC inhib -4.8, Mdm2 MdmX PPI 19.8, aSyn 5UTR inh 3.8, SKKanGAS inh 1.1 and T cruzi inh 0.2.
For CC1CN(C(=O)COc2ccc3c(-c4ccccc4)cc(=O)oc3c2)CC(C)O1 (centres undefined) the results were CSC inhib -0.5 and Mdm2 MdmX PPI 16.0.
`Cc1ccc2ccc3ccc(C)nc3c2n1` gave CSC inhib 8.2, Mdm2 MdmX PPI 29.6, aSyn 5UTR inh 72.0*, SKKanGAS inh 14.9 and T cruzi inh 47.4.
`C=CCNC(=S)N1CCN(Cc2ccc3c(c2)OCO3)CC1` gave CSC inhib 6.7, Mdm2 MdmX PPI 21.0, aSyn 5UTR inh 4.7, SKKanGAS inh 0.9 and T cruzi inh 10.4.
COCCNC(=O)c1ccc2c(Cl)c3c(nc2c1)CCC3 was read as CSC inhib -5.3, Mdm2 MdmX PPI -26.2, aSyn 5UTR inh -145.2, SKKanGAS inh -5.7 and T cruzi inh 1.7.
For CCc1nnc(NC(=O)c2oc3ccc(Br)cc3c2C)s1 the results were Mdm2 MdmX PPI -8.5.
For CCN=C1S/C(=C\c2cc(OCC)c(O)cc2Br)C(=O)N1CC the results were CSC inhib 63.9, aSyn 5UTR inh 21.3, SKKanGAS inh 19.7 and T cruzi inh -2.3.
CC(OC(=O)c1ccccc1NCCO)C(=O)NC1CCCCC1C (centres undefined) was read as Mdm2 MdmX PPI -0.1, aSyn 5UTR inh -0.2, SKKanGAS inh 4.0 and T cruzi inh 0.6.
For CC(=O)N(CCCc1ccc(C(C)(C)C)cc1)CCCN(C)C the results were CSC inhib 57.7, Mdm2 MdmX PPI 9.9, aSyn 5UTR inh -9.4, SKKanGAS inh 6.4 and T cruzi inh 72.7*.
For OCC1(Cc2cccc(C(F)(F)F)c2)CCN(Cc2cc3ccccc3o2)CC1 the results were CSC inhib 32.6, Mdm2 MdmX PPI 8.6, aSyn 5UTR inh 13.0, SKKanGAS inh 4.7 and T cruzi inh 26.0.
Screening COc1ccc(C2(c3ccc(OC)cc3)NC(=O)N(CC(=O)Nc3ccccc3C(F)(F)F)C2=O)cc1 returned CSC inhib -11.4, Mdm2 MdmX PPI -9.4, aSyn 5UTR inh -37.5, SKKanGAS inh 2.1 and T cruzi inh 11.1.
Screening CC1=CC(C)(C)Nc2ccc(OC(=O)CN3C(=O)c4cccc5cccc(c45)C3=O)cc21 returned CSC inhib 15.8, aSyn 5UTR inh 7.4, SKKanGAS inh 2.7 and T cruzi inh -6.1.
CCCc1cc(=O)oc2cc(C)cc(OCC(=O)Nc3cccnc3)c12 was read as CSC inhib -5.3, Mdm2 MdmX PPI 16.9, aSyn 5UTR inh -2.3, SKKanGAS inh -6.8 and T cruzi inh 15.2.
